According to article PMC5697680 (Clinical Pharmacology in Drug Development, 2017):

Tests used:
[1] = Tolerability assessment; format: in vivo, healthy adults
Summary of the method: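 Healthy adults (18-65 years) got five single oral 20 mg doses of test compound (granule suspension or dispersible tablet in low- or high-mineral water, immediate or after 30-minute hold). Dosing followed a Latin square, fasted in the morning, with at least 7 days' washout. AEs and SAEs were recorded from first dose to follow-up at least 7 days post-dose, along with labs, vital signs, ECG and physical exams. Results were summarized as subject numbers and percentages.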

[2] = tested on: OCT2/MATE renal transporter; conditions: results in increased exposure to OCT2 substrates such as metformin; cited from earlier work
[3] = cited from earlier work

## C[C@@H]1CCO[C@H]2Cn3cc(C(=O)NCc4ccc(F)cc4F)c(=O)c(O)c3C(=O)N12 [DTG, Dolutegravir]
[1]; 15 participants, all five single 20 mg treatments
  AEs reported, number of subjects: 9 subjects
[1]; 15 participants, all treatments
  SAEs, AEs leading to withdrawal, or deaths: No SAEs
[1]; two reports of nausea in one subject, resolved on the same day
  drug‐related AEs (nausea, mild), number of subjects: 1 n
[2]
  effect on OCT2/MATE renal transporter: inhibition
[3]; concomitant administration
  reduction of DTG exposure by magnesium‐ and aluminum‐containing antacid: 70%
[3]; fasting conditions
  reduction of DTG plasma exposure by calcium supplement: 39%
  reduction of DTG plasma exposure by iron supplement: 54%
